pIC50: −log10 of the molar value. ≈ marks a conversion by molar mass, not a printed value. One block for each compound: values may come before it.
What was measured:
[1] = Toxicity in Beagle dog assessed as histiocytosis in lymph nodes at >= 100 mg/kg, po and measured after 13 weeks; assay type: organism-based, Canis lupus familiaris; settings: in vivo, 2184 h
[2] = Drug distribution in Beagle dog brain; assay type: ADME, tissue-based, Canis lupus familiaris; settings: in vivo
[3] = Cmax in Beagle dog at 10 mg/kg, po measured upto 48 hrs by LC-MS/MS analysis; settings: in vivo
[4] = Toxicity in Sprague-Dawley rat assessed as histiocytosis in lymph nodes at 10 to 50 mg/kg, po and measured after 4 to 13 weeks; assay type: organism-based, Lymph node; settings: in vivo, dose lower 10 mg/kg, time lower 4 weeks, dose upper 50 mg/kg, time upper 13 weeks
[5] = Toxicity in Sprague-Dawley rat at 2000 mg/kg, po administered as single dose and measured upto 13 weeks; assay type: organism-based; settings: in vivo, 2184 h
[6] = biological target: T1, Broad substrate specificity ATP-binding cassette transporter ABCG2 (Homo sapiens, UniProt Q9UNQ0); assay: Inhibition of sulfasalazine-stimulated BCRP ATP ase activity (unknown origin)
T1 sequence (Q9UNQ0 whole entry): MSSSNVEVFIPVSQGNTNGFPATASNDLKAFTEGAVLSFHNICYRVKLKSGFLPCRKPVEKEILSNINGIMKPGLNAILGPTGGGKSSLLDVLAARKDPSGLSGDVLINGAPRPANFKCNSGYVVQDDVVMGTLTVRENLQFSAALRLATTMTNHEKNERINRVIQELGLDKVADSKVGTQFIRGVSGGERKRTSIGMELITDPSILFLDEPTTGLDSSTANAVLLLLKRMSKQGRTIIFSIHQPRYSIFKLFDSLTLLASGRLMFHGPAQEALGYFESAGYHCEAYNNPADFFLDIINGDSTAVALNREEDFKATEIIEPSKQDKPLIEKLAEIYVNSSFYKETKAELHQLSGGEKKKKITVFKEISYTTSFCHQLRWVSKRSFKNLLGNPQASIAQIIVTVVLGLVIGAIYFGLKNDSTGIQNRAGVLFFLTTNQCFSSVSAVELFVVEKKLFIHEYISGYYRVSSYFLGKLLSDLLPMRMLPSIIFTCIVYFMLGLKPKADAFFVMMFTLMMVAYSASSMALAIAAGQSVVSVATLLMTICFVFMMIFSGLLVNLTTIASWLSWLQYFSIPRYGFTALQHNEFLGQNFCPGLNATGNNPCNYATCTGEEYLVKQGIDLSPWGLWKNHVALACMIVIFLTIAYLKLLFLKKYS

[7] = Aqueous solubility of compound at pH 3.8; assay type: physicochemical; settings: aqueous solution
[8] = Half life in Beagle dog at 3 mg/kg, iv measured upto 48 hrs by LC-MS/MS analysis; assay type: ADME, organism-based, Canis lupus familiaris; settings: in vivo
Summary of the method: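 Plasma pharmacokinetics in male Sprague-Dawley rats and male Beagle dogs (n = 3 per species), each given a single dose by IV at 3 mg/kg and by PO at 10 mg/kg. Cmax, Tmax, T1/2 and AUClast were derived for each route. F (%) was calculated from the PO and IV AUClast.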

[9] = AUClast in Sprague-Dawley rat at 3 mg/kg, iv measured upto 48 hrs by LC-MS/MS analysis; assay type: ADME, organism-based; parameters: route intravenous, dose 3 mg/kg, time <=48; settings: in vivo
Summary of the method: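 Single dose in male Sprague-Dawley rats and male Beagle dogs (n = 3 per species), given 3 mg/kg IV or 10 mg/kg PO. Plasma was sampled to derive Cmax, Tmax, T1/2 and AUClast by each route. Oral bioavailability (F) was calculated from the PO and IV AUClast.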

[10] = Drug distribution in Sprague-Dawley rat liver; assay type: ADME, tissue-based; settings: in vivo
[11] = biological target: ATP-binding cassette sub-family C member 3 (Homo sapiens, UniProt O15438); assay: Inhibition of […]-stimulated MRP3 ATPase activity (unknown origin) in presence of GSH
[12] = Drug distribution in Beagle dog bile; assay type: ADME, tissue-based, Canis lupus familiaris; settings: in vivo
Cytochrome P450 3A5 = Cytochrome P450 3A5 (Homo sapiens, UniProt P20815); assay: Drug metabolism assessed as human CYP3A5-mediated metabolism; assay type: ADME; settings: recombinant enzyme
[13] = Toxicity in Sprague-Dawley rat at 200 mg/kg, po administered as repeated dose and measured upto 13 weeks; assay type: organism-based; settings: in vivo, 2184 h
[14] = Drug metabolism in dog plasma assessed as metabolic ratio of 3-p-hydroxypaclitaxel at 6 mg/kg, po in presence of 3 mg/kg encequidar; assay type: ADME, organism-based, Canis lupus familiaris; settings: in vivo
[15] = Drug distribution in BALB/c mouse intestine at 20 mg/kg, po measured upto 24 hrs in presence of 10 mg/kg encequidar by LC-MS/MS analysis; assay type: ADME, organism-based; settings: in vivo
[16] = Cmax in Sprague-Dawley rat at 20 mg/kg, po measured upto 24 hrs in presence of 10 mg/kg encequidar by LC-MS/MS analysis; assay type: ADME, organism-based; parameters: route oral, dose 20 mg/kg, time <=24; settings: in vivo
[17] = Tmax in Sprague-Dawley rat at 20 mg/kg, po measured upto 24 hrs by LC-MS/MS analysis; assay type: ADME, organism-based; settings: in vivo
[18] = Drug distribution in Sprague-Dawley rat liver at 20 mg/kg, po measured upto 168 hrs in presence of 10 mg/kg encequidar by LC-MS/MS analysis; assay type: ADME, organism-based; settings: in vivo
MDA-MB-231 [19] = assay: (§1) Antitumor activity against human MDA-MB-231 cells xenografted in athymic nude mouse assessed as reduction in median number of days for tumor to reach two tumor mass doubling at 18 mg/kg, iv administered every other day for 4 doses and monitored for 70 to 82 days (reference value: 13.1 day); assay type: functional; settings: time 70-82 day
[20] = Ratio of drug concentration in BALB/c mouse small intestine to plasma at 20 mg/kg, po measured upto 24 hrs in presence of 10 mg/kg encequidar by LC-MS/MS analysis; assay type: ADME, organism-based
MDA-MB-231 [21] = assay: as §1, with “at 30” for “at 18”, “mg/kg, po” for “mg/kg, iv”, “doses in presence of 12 mg/kg encequidar” for “doses”; assay type: functional; settings: time 70-82 day
[22] = AUClast in Sprague-Dawley rat at 20 mg/kg, po measured upto 24 hrs in presence of 10 mg/kg encequidar by LC-MS/MS analysis; assay type: ADME, organism-based; parameters: route oral, dose 20 mg/kg, time <=24; settings: in vivo
[23] = Clearance in Sprague-Dawley rat at 6 mg/kg, iv measured upto 24 hrs by LC-MS/MS analysis; assay type: ADME, organism-based; settings: in vivo
HT-29 = assay: Antitumor activity against human HT-29 cells xenografted in athymic nude mouse assessed as reduction in tumor growth at 40 mg/kg, po in presence of 20 mg/kg encequidar; assay type: functional; parameters: scale not given: the % may be the effect or the level left
[24] = Drug accumulation in Beagle dog plasma at 6 mg/kg, po administered once per week for 4 weeks in presence of 3 mg/kg encequidar by LC-MS/MS analysis; assay type: ADME, organism-based, Canis lupus familiaris; settings: in vivo, 672 h
[25] = Toxicity in athymic nude mouse xenografted with human NCI-H460 cells assessed as reduction in body weight at 30 to 50 mg/kg, po administered every other day for 4 doses in presence of 12 to 20 mg/kg encequidar and monitored for 48 days; assay type: organism-based; settings: in vivo, 1152 h, dose 30-50 mg/kg, time 48 day
MDA-MB-231 [26] = assay: as §1, with “at 40” for “at 18”, “mg/kg, po” for “mg/kg, iv”, “doses in presence of 16 mg/kg encequidar” for “doses”; assay type: functional; settings: time 70-82 day
MDA-MB-231 [27] = assay: Antitumor activity against human MDA-MB-231 cells xenografted in athymic nude mouse assessed as reduction in median number of days for tumor to reach two tumor mass doubling at 12 mg/kg, iv administered every other day for 4 doses and monitored for 70 to 82 days (reference value: 13.1 day); assay type: functional; settings: time 70-82 day

Chain of Cytochrome P450 3A5 (P20815 whole entry): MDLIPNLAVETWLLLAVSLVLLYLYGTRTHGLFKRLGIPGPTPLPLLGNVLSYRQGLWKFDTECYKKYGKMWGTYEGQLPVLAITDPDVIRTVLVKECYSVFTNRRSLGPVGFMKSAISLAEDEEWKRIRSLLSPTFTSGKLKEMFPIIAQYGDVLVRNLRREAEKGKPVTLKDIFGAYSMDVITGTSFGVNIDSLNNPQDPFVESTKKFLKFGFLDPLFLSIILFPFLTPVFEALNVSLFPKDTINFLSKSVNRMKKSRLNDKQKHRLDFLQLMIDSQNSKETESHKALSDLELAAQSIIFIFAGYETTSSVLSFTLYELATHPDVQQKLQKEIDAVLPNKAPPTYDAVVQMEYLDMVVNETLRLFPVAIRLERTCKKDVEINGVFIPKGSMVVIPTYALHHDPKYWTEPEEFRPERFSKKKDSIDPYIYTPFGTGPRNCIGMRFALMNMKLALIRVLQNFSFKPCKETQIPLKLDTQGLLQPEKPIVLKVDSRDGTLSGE
Chain of ATP-binding cassette sub-family C member 3 (O15438 whole entry): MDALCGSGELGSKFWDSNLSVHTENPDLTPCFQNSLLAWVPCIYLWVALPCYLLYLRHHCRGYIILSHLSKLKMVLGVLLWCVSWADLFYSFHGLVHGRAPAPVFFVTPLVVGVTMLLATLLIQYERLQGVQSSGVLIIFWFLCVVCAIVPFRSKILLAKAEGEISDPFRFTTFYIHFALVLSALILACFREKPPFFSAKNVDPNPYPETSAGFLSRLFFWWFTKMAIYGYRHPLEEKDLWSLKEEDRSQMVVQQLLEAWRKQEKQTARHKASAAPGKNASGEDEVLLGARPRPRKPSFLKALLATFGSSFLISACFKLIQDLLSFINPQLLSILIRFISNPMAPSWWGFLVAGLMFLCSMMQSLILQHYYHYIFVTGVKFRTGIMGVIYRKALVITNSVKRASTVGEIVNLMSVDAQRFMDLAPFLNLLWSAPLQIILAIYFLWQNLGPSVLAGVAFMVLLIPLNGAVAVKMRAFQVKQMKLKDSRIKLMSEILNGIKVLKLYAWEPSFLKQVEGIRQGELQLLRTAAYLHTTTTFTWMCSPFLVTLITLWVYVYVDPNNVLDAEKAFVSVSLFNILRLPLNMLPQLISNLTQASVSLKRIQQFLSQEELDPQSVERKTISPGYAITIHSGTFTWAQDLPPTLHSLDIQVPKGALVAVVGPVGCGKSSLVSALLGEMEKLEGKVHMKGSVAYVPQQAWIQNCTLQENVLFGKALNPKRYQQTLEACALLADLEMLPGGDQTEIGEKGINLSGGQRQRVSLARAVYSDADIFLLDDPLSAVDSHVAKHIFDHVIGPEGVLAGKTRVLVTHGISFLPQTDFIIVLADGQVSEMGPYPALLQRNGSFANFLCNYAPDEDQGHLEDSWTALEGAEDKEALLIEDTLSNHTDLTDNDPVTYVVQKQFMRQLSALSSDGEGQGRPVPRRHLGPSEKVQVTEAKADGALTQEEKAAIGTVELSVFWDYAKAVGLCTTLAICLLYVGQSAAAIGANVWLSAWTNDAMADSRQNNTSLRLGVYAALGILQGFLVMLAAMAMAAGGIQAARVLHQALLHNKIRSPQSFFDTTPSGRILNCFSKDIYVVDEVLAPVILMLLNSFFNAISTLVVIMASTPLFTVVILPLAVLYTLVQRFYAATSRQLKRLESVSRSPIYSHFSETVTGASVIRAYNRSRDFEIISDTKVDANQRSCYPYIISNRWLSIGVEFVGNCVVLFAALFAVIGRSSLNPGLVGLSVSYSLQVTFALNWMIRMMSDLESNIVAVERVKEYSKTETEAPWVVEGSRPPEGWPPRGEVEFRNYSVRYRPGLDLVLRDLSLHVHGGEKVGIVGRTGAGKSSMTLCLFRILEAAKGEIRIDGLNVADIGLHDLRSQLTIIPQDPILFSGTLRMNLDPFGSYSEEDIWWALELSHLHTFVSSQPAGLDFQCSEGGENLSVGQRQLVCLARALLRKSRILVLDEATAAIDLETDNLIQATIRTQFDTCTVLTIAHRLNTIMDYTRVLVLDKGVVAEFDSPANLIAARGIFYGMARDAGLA

- Drug uptake [2]: Not Active
- Cmax [3]: 26.6 ng/mL
- pIC50 [6]: < 5.43
- solubility [7]: 0.219 µg/mL (≈ 0.318 µM)
- half-life [8]: 16.9 h
- AUC(0-t) at 48 h [9]: 619 ng·h/mL
- Drug uptake [10]: Active
- pIC50 [11]: < 4.00
- Drug uptake [12]: Active
- Drug metabolism (Cytochrome P450 3A5): Metabolite_Detected
SMILES: COc1cc2c(cc1OC)CN(CCc1ccc(-n3nnc(-c4cc(OC)c(OC)cc4NC(=O)c4cc(=O)c5ccccc5o4)n3)cc1)CC2
- Activity [1]: Toxic
- Activity [4]: Toxic
- Activity [5]: Non-Toxic
- Activity [13]: Non-Toxic

SMILES: CC(=O)O[C@H]1C(=O)[C@@]2(C)[C@H]([C@H](OC(=O)c3ccccc3)[C@]3(O)C[C@H](OC(=O)[C@H](O)[C@@H](NC(=O)c4ccccc4)c4ccccc4)C(C)=C1C3(C)C)[C@]1(OC(C)=O)CO[C@@H]1C[C@@H]2O [PACLITAXEL]
- Ratio [14]: 0.01
- Drug uptake [15]: Active
- Cmax [16]: 1250 ng/mL
- Tmax [17]: 0.9 h
- Drug uptake [18]: Active
- Time (MDA-MB-231 [19]): >69 days
- Kp at 24 h [20]: > 1
- Time (MDA-MB-231 [21]): >69 days
- AUC(0-t) at 24 h [22]: 3760 ng·h/mL
- clearance [23]: 35 mL/min
- Activity (HT-29): 94%
- Drug uptake [24]: Not Active
- Activity [25]: Toxic
- Time (MDA-MB-231 [26]): >69 days
- Time (MDA-MB-231 [27]): 26.1 days

From ChEMBL document CHEMBL4825663 (J Med Chem, 2021)
